Measured values reported in PubChem BioAssay AID623965 (Broad Institute, 2012).
Where “and” joins values, the source holds several entries; their conditions need not be identical. Identical values can stand only once.

The compounds below were run on Candida glabrata growth in glycerol medium, OD600, 48 h (assay: single-agent C. glabrata growth inhibition on glycerol, dose response, glycerol carbon source, dry powder, plate reader, set 3 (AID 623965)).
Outline: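 Test system: Candida glabrata yeast cells; Buffer or medium: CSM synthetic medium with glycerol as carbon source; Incubation: 48 h at 30 °C, no shaking; Measured by: OD600 absorbance.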

Row | SMILES | AC50
1 | CCOC(=O)N1C(=O)C2(CCCCC2)N(c2ccc(C#N)cc2)C1=S | 39.8 nM
2 | CCOC(=O)N1C(=O)C2(CCCCC2)N(c2ccc(C)cc2)C1=S | 57.6 nM and 55.3 nM
3 | CCOC(=O)N1C(=O)C2(CCCCC2)N(c2ccc(F)cc2)C1=S | 11.3 nM
4 | CCOC(=O)N1C(=O)C2(CCCCC2)N(c2ccc(Cl)cc2)C1=S | 29.7 nM
5 | CC1/C=C/C=C\C=C\C=C\C=C\C=C\C=C\C(O[C@H]2OC(C)C(O)C(N)C2O)CC2OC(O)(CC(O)CC(O)C(O)CCC(O)CC(O)CC(=O)OC(C)C(C)C1O)CC(O)C2C(=O)O (stereo partly drawn) | 1410 nM
6 | CCOC(=O)N1C(=O)C2(CCCCC2)N(c2cccc(C)c2)C1=S | 38.6 nM
7 | C/C=C/[C@@H]1[C@H]2C[C@@H](C)CC[C@@H]2C(C)=C[C@H]1C(=O)c1c(O)c(-c2ccc(O)cc2)c[nH]c1=O | 2940 nM
8 | CCOC(=O)N1C(=O)C2(CCCCC2)N(c2ccccc2)C1=S | 33.5 nM
